Reference: ChEMBL document CHEMBL4359917, “Design, synthesis, and biological evaluation of novel benzodiazepine derivatives as anticancer agents through inhibition of tubulin polymerization in vitro and in vivo” (Eur J Med Chem, 2019)

What was measured:
[1] = test system: A549; assay: Antitumour activity against human A549 cells xenografted in BALB/c nude mouse assessed as tumour growth inhibition at 30 mg/kg, ip administered every other day measured at day 26 by electronic caliper method relative to control; assay type: functional; conditions: 624 h, read-out: GI
[2] = test system: A549; assay: Antitumour activity against human A549 cells xenografted in BALB/c nude mouse assessed as tumour volume at 30 mg/kg, ip administered every other day measured at day 26 by electronic caliper method (reference value: 2006.37 mm3); assay type: functional
[3] = test system: A549; assay: Antitumour activity against human A549 cells xenografted in BALB/c nude mouse assessed as tumour weight at 30 mg/kg, ip administered every other day measured at day 26 by electronic caliper method (reference value: 1.894 g); assay type: functional
[4] = test system: A549; assay: Antiproliferative activity against human A549 cells assessed as cell growth inhibition measured after 48 hrs by MTT assay; assay type: functional, cell-based; conditions: A549, 48 h
Method in brief: (§1)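 Cancer cell lines exposed to compounds for 48 h; viability read by MTT assay. IC50 reported as mean ± SD from at least three independent experiments.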

[5] = test system: HCT-116; assay: Antiproliferative activity against human HCT116 cells assessed as cell growth inhibition measured after 48 hrs by MTT assay; assay type: functional, cell-based; conditions: HCT-116, 48 h; method in brief: as §1
[6] = test system: HeLa; assay: Antiproliferative activity against human HeLa cells assessed as cell growth inhibition measured after 48 hrs by MTT assay; assay type: functional, cell-based; method in brief: as §1
[7] = test system: MDA-MB-231; assay: Antiproliferative activity against human MDA-MB-231 cells assessed as cell growth inhibition measured after 48 hrs by MTT assay; assay type: functional, cell-based; conditions: MDA-MB-231, 48 h; method in brief: as §1
[8] = test system: HepG2; assay: Antiproliferative activity against human HepG2 cells assessed as cell growth inhibition measured after 48 hrs by MTT assay; assay type: functional, cell-based; conditions: HepG2, 48 h; method in brief: as §1
[9] = Metabolic stability in Sprague-Dawley rat liver microsomes assessed as parent compound remaining after 30 mins in presence of NADPH by HPLC-UV-MS analysis; assay type: ADME, Microsome; conditions: read-out: Stability
Method in brief: (§2)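 Compound incubated with rat liver microsomes in buffer containing an NADPH regenerating system. Percentage of parent remaining was determined at time points up to 180 min, and half-life was derived.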

[10] = Metabolic stability in Sprague-Dawley rat liver microsomes assessed as parent compound remaining after 120 mins in presence of NADPH by HPLC-UV-MS analysis; assay type: ADME, Microsome; conditions: read-out: Stability; method in brief: as §2
[11] = Metabolic stability in Sprague-Dawley rat liver microsomes assessed as parent compound remaining after 90 mins in presence of NADPH by HPLC-UV-MS analysis; assay type: ADME, Microsome; conditions: read-out: Stability; method in brief: as §2
[12] = Metabolic stability in Sprague-Dawley rat liver microsomes assessed as parent compound remaining after 60 mins in presence of NADPH by HPLC-UV-MS analysis; assay type: ADME, Microsome; conditions: read-out: Stability; method in brief: as §2
[13] = Metabolic stability in Sprague-Dawley rat liver microsomes assessed as parent compound remaining after 150 mins in presence of NADPH by HPLC-UV-MS analysis; assay type: ADME, Microsome; method in brief: as §2
[14] = Half-life in Sprague-Dawley rat liver microsomes in presence of NADPH by HPLC-UV-MS analysis; assay type: ADME, Microsome; method in brief: as §2
[15] = Solubility of compound in water; assay type: physicochemical; conditions: buffer
[16] = Toxicity in BALB/c nude mouse xenografted with human A549 cells assessed as effect on body weight at 30 mg/kg, ip administered every other day measured for 26 days; assay type: organism-based; conditions: in vivo, 624 h
[17] = in vitro; conditions: Sprague-Dawley, rat, liver microsomes

Compound | IC50 [4] | IC50 [5] | IC50 [6] | IC50 [7] | IC50 [8] | further results
COc1ccc(/C=C\c2cc(OC)c(OC)c(OC)c2)cc1OP(=O)([O-])[O-].[Na+].[Na+] [FOSBRETABULIN DISODIUM] | – | – | – | – | – | inhibition in vivo at 30 mg/kg [1]: 52.8%; Activity [2]: 984.86 mm3; Activity [3]: 0.879 g
COc1cc(-c2c(C)c(=O)[nH]c3c(O)c(OC)ccc23)cc(SC)c1OC | 86 nM | 229 nM | 158 nM | 133 nM | 303 nM | –
COc1ccc2c(c1O)NC(=O)CN=C2c1cc(OC)c(OC)c(SC)c1 | 18.7 nM | 10.8 nM | 16.5 nM | 24.7 nM | 14.2 nM | –
COc1ccc2c(c1O)NC(=O)CN=C2c1ccc(OC)c2c1OC(C)(C)C=C2 | 433 nM | 207 nM | 1870 nM | 3710 nM | 4590 nM | –
COc1ccc(/C=C\c2cc(OC)c(OC)c(OC)c2)cc1O [COMBRETASTATIN A4] | – | – | – | – | – | remaining at 0.5 h [9]: 66.3%; remaining at 2 h [10]: 17.9%; remaining at 1.5 h [11]: 21.6%; remaining at 1 h [12]: 36.4%; Stability ([13]; microsomes, 2.5 h): Unstable; half-life [14]: < 1 h
COc1cc(C2=NCC(=O)Nc3c2ccc(OC)c3OP(=O)([O-])[O-])cc([Se]C)c1OC.[Na+].[Na+] | – | – | – | – | – | inhibition in vivo at 30 mg/kg [1]: 89.3%; solubility [15]: Soluble; Activity [2]: 215.2 mm3; Activity [3]: 0.201 g; Activity [16]: Non-Toxic
COc1ccc2c(c1O)NC(=O)CN=C2c1cc(OC)c(OC)c(OC)c1 | 9.15 nM | 16.6 nM | 18.1 nM | 54.6 nM | 15.7 nM | remaining at 3 h [17]: 49.9%; remaining at 0.5 h [9]: 94.3%; remaining at 2 h [10]: 65.3%; remaining at 1.5 h [11]: 76.2%; remaining at 1 h [12]: 85.5%; remaining at 2.5 h ([13]; Sprague-Dawley, liver microsomes, read-out: Stability): 55.2%; half-life [14]: 2.62 h
COc1cc(-c2cc(=O)[nH]c3c(O)c(OC)ccc23)cc([Se]C)c1OC | 60.7 nM | 124 nM | 51.7 nM | 69 nM | 22 nM | –
COc1cc(C2=NCC(=O)Nc3c2ccc(OC)c3OP(=O)([O-])[O-])cc(SC)c1OC.[Na+].[Na+] | – | – | – | – | – | inhibition in vivo at 30 mg/kg [1]: 79.3%; solubility [15]: Soluble; Activity [2]: 369.25 mm3; Activity [3]: 0.373 g; Activity [16]: Non-Toxic
COc1cc(C2=NCC(=O)Nc3c2ccc(OC)c3OP(=O)([O-])[O-])cc(OC)c1OC.[Na+].[Na+] | – | – | – | – | – | inhibition in vivo at 30 mg/kg [1]: 77.7%; Activity [2]: 408.17 mm3; Activity [3]: 0.415 g
COc1cc(-c2cc(=O)[nH]c3c(O)c(OC)ccc23)cc(SC)c1OC | 61.8 nM | 28.8 nM | 35.5 nM | 70 nM | 51.7 nM | –
COc1ccc2c(c1O)NC(=O)CN=C2c1cc(OC)c(OC)c(N(C)C)c1 | 66.2 nM | 53 nM | 54.9 nM | 91 nM | 52 nM | –
COc1ccc2c(c1O)NC(=O)C(C)N=C2c1cc(OC)c(OC)c(SC)c1 (centres undefined) | 93 nM | 89 nM | 1070 nM | 295 nM | 295 nM | –
COc1ccc2c(c1O)NC(=O)CN=C2c1cc2c(c(OC)c1)OC(C)(C)C=C2 | 56.2 nM | 13.9 nM | 34.7 nM | 69 nM | 30.5 nM | –
